Each block holds one compound with its values, some of them ahead of it.
Tests used:
[1] = molecular target: T1, MUS81-EME1 heterodimer (MUS81 residues 246-551; EME1 residues 246-570) (Homo sapiens, UniProt Q96NY9); assay: Surface plasmon resonance; type: binding; settings: SPR affinity; for increase in affinity: compared with 5
T1 sequence (Q96NY9 246-551): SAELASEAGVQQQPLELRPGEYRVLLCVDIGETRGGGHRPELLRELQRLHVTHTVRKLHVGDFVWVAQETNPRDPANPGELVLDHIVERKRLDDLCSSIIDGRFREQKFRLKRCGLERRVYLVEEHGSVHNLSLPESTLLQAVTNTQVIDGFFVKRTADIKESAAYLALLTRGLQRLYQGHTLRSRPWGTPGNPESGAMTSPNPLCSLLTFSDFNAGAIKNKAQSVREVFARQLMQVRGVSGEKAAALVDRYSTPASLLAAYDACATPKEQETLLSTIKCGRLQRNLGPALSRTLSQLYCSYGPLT
T1 sequence (Q96AY2 246-570 partner limits assumed): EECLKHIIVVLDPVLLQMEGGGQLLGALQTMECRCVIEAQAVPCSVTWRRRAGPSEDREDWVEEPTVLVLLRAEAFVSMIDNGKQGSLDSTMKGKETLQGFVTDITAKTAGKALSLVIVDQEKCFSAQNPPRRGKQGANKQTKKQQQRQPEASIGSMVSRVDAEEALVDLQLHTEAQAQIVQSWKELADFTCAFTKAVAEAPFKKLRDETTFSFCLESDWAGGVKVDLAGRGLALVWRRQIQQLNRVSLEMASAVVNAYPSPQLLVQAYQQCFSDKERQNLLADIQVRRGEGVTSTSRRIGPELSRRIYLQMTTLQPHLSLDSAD
Method in brief: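 Kd values for binding to MUS81-EME1 were measured by SPR. Affinities are the geometric mean with geometric standard deviation of at least three determinations.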

Full length MUS81-EME1 = molecular target: T2, Full length MUS81-EME1 (Homo sapiens, UniProt Q96NY9); assay: MUS81-EME1 biochemical enzyme-inhibition assay; settings: for improvement in biochemical activity (IC50): compared with pyrimidinone 15; for improvement in biochemical activity: compared to 18
T2 sequence (Q96NY9 1-551): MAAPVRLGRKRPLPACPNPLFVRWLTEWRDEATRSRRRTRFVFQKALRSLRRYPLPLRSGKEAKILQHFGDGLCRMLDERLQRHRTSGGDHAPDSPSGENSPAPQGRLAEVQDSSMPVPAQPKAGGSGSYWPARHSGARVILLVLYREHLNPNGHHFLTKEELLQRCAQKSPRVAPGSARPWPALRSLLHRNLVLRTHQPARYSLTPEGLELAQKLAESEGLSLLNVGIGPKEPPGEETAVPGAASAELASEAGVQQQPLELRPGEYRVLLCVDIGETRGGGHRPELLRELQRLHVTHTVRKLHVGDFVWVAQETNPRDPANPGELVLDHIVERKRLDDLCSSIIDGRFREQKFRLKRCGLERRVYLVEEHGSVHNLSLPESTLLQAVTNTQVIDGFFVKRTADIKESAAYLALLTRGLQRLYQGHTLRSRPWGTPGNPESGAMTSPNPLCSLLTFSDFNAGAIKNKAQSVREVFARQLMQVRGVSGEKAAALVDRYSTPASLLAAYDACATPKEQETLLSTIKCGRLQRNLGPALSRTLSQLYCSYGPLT
T2 sequence (Q96AY2 1-570 partner): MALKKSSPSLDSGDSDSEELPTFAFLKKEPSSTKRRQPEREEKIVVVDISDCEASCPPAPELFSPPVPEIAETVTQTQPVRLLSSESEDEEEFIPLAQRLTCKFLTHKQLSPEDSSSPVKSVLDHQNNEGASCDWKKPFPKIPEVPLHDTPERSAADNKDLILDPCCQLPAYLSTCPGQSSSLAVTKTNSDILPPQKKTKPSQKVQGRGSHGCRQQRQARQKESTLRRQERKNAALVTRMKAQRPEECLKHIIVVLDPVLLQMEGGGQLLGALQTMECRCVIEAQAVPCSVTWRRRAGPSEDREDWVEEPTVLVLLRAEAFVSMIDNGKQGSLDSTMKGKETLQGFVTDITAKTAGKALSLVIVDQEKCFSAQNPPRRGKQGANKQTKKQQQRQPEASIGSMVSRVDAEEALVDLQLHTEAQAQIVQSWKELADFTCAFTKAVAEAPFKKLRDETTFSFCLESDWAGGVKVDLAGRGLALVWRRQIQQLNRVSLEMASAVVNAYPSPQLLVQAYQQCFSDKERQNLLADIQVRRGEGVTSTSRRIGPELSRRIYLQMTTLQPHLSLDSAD
Method in brief: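 LE was calculated as 1.37 × pIC50/HAC and LLE as pIC50 − LogD. LogD was measured by shake-flask partition between octanol and water at pH 7.4. IC50 values are the geometric mean ± SEM of at least three determinations.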

[2] = Metabolic stability in rat hepatocytes; type: in vitro ADME
Method in brief: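 Intrinsic clearance was measured in rat hepatocyte incubations and expressed as μL/min/1 × 10^6 cells.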

[3] = molecular target: safety panel of 22 common off-targets, comprising enzymes, receptors and ion channels (e.g., COX2, PDEs, INSR, GABA, NMDA, CaV-L); assay: Eurofins SafetyScreen panel of 22 common off-targets; type: biochemical; settings: read-out: IC50 against safety panel off-targets

SMILES: O=C(O)c1nc(-c2ccccc2)nc(O)c1O [Compound 5]
increase in potency ([1]; compared with methyl ester 1): ~20 fold

SMILES: Cc1nc(C(=O)O)c(O)c(=O)[nH]1 [Compound 6]
drop in potency ([1]; compared with acid 5): ~20 fold

SMILES: O=C(O)c1nc(-c2ccc(Cl)cc2)nc(O)c1O [Compound 10]
increase in affinity [1]: ~2 fold

SMILES: O=C(O)c1cn(-c2ccc(-c3ccccc3)cc2)cc(O)c1=O [Compound 18]
improvement in biochemical activity (IC50) (Full length MUS81-EME1): approximately 3 fold

SMILES: N#Cc1cc(-c2ccc(C(=O)N3CCNCC3)cc2)ccc1-n1cc(O)c(=O)c(C(=O)O)c1 [Compound 24]
improvement in biochemical activity (Full length MUS81-EME1): approximately 2 fold
IC50 [3]: > 100 µM
rHep Clint [2]: 10 μL/min/1 × 10^6 cells

Further lines, results first:

increase in affinity [1]: ~2 fold
SMILES: O=C(O)c1nc(-c2ccc(Br)cc2)nc(O)c1O [Compound 11]

increase in affinity [1]: ~2 fold
SMILES: O=C(O)c1nc(-c2ccc3ccccc3c2)[nH]c(=O)c1O [Compound 12]

improvement in biochemical activity (IC50) (Full length MUS81-EME1): ~2 fold
SMILES: O=C(O)c1nc(-c2ccc(N3CCNCC3)cc2)[nH]c(=O)c1O [Compound 17]

improvement in biochemical activity (Full length MUS81-EME1): approximately 2 fold
rHep Clint [2]: 11 μL/min/1 × 10^6 cells
SMILES: O=C(O)c1cn(-c2ccc(-c3ccc(C(=O)N4CCNCC4)cc3)cc2)cc(O)c1=O [Compound 23]

Source: paper PMC11247637 (ACS Medicinal Chemistry Letters, 2024)
